# MrgX1 agonist: human MrgX1 receptor agonism, primary screen; Q96LB2; MrgX1-HEK293 cells, Fluo-4 calcium fluorescence, agonist mode; hits give high values; B-score at 10 µM; hit rate 0.44% among 310,000; AID 588627;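 active = calcium response B-score plate-corrected fluorescence ratio at least 3 library SD, with starting fluorescence B-score inside 5 SD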
#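 Assay system: stable human MrgX1 HEK293 cell line. Quantity: 15,000 cells per well. Schedule: cells plated overnight, dye loaded 0.5 h 37 °C, 0.5 h room temperature. Detection: Fluo-4 NW calcium-flux fluorescence, kinetic read. Read-out basis: peak-minus-minimum fluorescence over baseline, converted to B scores. Control set: positive and negative control wells on each plate.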
# RGS4 inh: inhibitors of human RGS4. hit rate 0.45% among 310,000. P49798. B-score at 10 µM. HEK293 M3R/RGS4 inducible, Fluo-4 calcium flux; hits give high values; triggered by carbachol at its EC20;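 active = B-score, a plate-corrected calcium signal, over three deviations above library mean, with baseline fluorescence within five deviations of library mean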;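 also: RGS4 expression induced by doxycycline in cells with stable M3 receptor; B-score is computed from the integrated fluorescence ratio over baseline after carbachol; higher B-score means a larger calcium signal and so more RGS4 inhibition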
# RGS4 act: RGS4 potentiation or activation | hit rate 0.92% among 310,000 | B-score at 10 µM | HEK293 M3R/inducible RGS4, carbachol calcium flux Fluo4; hits give low values;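 active = B-score of the integrated calcium signal more than 4 SD below the library mean, with starting fluorescence not abnormally high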;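 also: negative B-score means reduced calcium response which marks RGS4 activation or potentiation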
#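 Test system: HEK293 cells with stable M3R and inducible RGS4; also added: carbachol at ECmax as muscarinic agonist stimulus; schedule: dye loading 30 min 37 °C, buffer rest 30 min RT; technique: kinetic calcium fluorescence imaging with Fluo4-AM dye, 2 µM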
# Cl transport mod: modulators of human KCC2 chloride dependent transport; KCC2 cells, thallium flux FluoZin-2 fluorescence; B-score of Tl+ flux slope (higher = more flux/activation; lower = inhibition) at 10 µM; hit rate 2.2% among 190,000; AID 1456;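 active = thallium flux slope and its plate-corrected score both differing from the plate sample mean at a set confidence after two filtering rounds, in either direction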;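 also: slope of fluorescence scaled to starting intensity during 10 to 20 s after thallium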
# Target sequence (Q9H2X9 whole entry, looked up): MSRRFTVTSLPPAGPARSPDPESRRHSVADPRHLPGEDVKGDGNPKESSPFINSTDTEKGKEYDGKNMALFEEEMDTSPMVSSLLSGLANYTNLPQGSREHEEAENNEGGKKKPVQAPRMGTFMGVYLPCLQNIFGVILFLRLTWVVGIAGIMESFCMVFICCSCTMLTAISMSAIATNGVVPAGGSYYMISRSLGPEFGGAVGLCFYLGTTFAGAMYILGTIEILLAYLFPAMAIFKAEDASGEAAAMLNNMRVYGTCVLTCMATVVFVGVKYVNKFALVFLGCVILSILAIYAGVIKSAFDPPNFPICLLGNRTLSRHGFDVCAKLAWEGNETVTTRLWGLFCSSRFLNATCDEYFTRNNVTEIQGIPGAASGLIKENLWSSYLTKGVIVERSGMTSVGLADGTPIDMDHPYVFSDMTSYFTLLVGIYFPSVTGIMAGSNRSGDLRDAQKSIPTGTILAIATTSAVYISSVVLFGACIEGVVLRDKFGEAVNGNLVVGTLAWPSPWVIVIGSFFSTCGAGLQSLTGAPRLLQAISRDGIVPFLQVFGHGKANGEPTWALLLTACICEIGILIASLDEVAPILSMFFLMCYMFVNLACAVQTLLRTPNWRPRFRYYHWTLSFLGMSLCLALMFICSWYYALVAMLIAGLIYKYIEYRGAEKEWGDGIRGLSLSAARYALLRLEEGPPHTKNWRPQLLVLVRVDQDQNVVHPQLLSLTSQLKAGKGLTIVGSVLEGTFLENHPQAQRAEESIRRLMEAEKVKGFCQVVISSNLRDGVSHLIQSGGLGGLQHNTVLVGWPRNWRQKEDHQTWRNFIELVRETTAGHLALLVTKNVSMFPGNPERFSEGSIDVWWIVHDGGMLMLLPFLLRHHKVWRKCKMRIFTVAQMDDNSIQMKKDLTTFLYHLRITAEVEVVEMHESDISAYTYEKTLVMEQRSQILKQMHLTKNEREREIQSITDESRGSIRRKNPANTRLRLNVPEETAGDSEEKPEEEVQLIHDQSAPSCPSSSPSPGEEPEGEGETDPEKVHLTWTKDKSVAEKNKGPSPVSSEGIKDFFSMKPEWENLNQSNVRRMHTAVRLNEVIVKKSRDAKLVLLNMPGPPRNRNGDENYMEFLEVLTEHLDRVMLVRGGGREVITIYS
# MrgX1 allo act: human MrgX1 positive allosteric modulation, primary screen. MrgX1-HEK293, Fluo-4 calcium flux, FDSS; hits give high values. B-score at 10 µM. hit rate 0.63% among 310,000;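 active = plate-corrected calcium response at least 3 library SD above typical, normal starting fluorescence, not activating the receptor alone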;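 also: compound read alongside a low EC10 to EC30 dose of BAM8-22 agonist; peak minus trough fluorescence over baseline measured at the second addition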
# MrgX1 antag: antagonists of human MrgX1 receptor. Q96LB2. MRGX1-HEK293 calcium flux, Fluo-4, BAM8-22 antagonism; hits give low values. B-score at 10 µM. hit rate 1.3% among 310,000. AID 588676;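 active = calcium-response B-score plate-corrected more than 3 library SD below zero, starting fluorescence within 5 deviations, no agonist response on first addition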;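 also: peak minus trough fluorescence over baseline after final BAM8-22 challenge near maximal dose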
# MrgX1 ant reconf: human MrgX1 receptor antagonism, re-confirmation screen; shares compounds with MrgX1 antag; MrgX1-HEK293, BAM8-22 calcium flux, Fluo-4; hits give low values; remaining BAM8-22 calcium response % of control (hits give low values), % at 10 µM; hit rate 19% among 2,300; AID 602420;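 active = remaining agonist calcium response no higher than 100% minus 3 SD of agonist-only control wells, with starting fluorescence near control levels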;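 also: agonist BAM8-22 given at a near maximal EC90 to ECmax level; peak minus minimum fluorescence divided by baseline after agonist addition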
# HEK293 Ca flux: MrgX1 antagonist counter-screen hit in parental HEK293 cells. shares compounds with MrgX1 antag. Fluo-4 calcium fluorescence, FDSS. fluorescence ratio F(max-min)/F0 at 10 µM. hit rate 2% among 4,000. AID 624111;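 active = duplicate-averaged calcium fluorescence ratio at least three times the standard deviation of buffer wells, a nonspecific response in parental cells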
# HEK293 Ca counter: activity in parental HEK293 cells without MrgX1. shares compounds with MrgX1 antag. hit rate 0.4% among 4,000. parental HEK293 calcium flux, Fluo-4 fluorescence ratio; hits give high values. fluorescence ratio F(max-min)/F0 at 10 µM;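 active = calcium fluorescence ratio, averaged over duplicates, at least 3 SD of the buffer-well ratio, meaning a nonspecific response in receptor-free cells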;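 also: untransfected parental HEK293 lacking MrgX1 used as counterscreen for MrgX1 allosteric activators; fluorescence change taken during the second addition on a kinetic imager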
# HEK293 Ca cntr2: activity in parental HEK293 cells lacking MrgX1 receptor; shares compounds with MrgX1 antag; Fluo-4 calcium fluorescence (FDSS); hits give high values; fluorescence ratio F(max-min)/F0 at 10 µM; hit rate 8.7% among 4,000;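 active = calcium fluorescence ratio at least three times the spread of buffer wells, meaning a non-specific response in parental cells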
# * marks the source's active call; other numbers are inactive results; i = inactive; x = no result shown. Rows were chosen to be rich in hits. Some 4.7% of all compounds tested hit in one or more screens of this group.
SMILES,MrgX1 agonist,RGS4 inh,RGS4 act,Cl transport mod,MrgX1 allo act,MrgX1 antag,MrgX1 ant reconf,HEK293 Ca flux,HEK293 Ca counter,HEK293 Ca cntr2
CCCC(C)NC(C)C(=O)NC1CCCC1 (centres undefined),i,i,i,0.68,i,-5*,i,i,i,i
CN(C)CCCSc1nc2ccccc2s1,i,i,i,0.12,i,-7.1*,69%*,i,i,i
O=C(O)c1ccccc1C(=O)Nc1ccccc1,i,i,i,-0.36,i,i,x,x,x,x
CCSc1nnc(NC(=O)C(CC)Oc2ccccc2)s1 (centres undefined),i,i,i,-1.5,i,-6.6*,i,i,i,i
OCCNc1nc(Nc2ccc(Br)cc2)nc2ccccc12,i,i,i,-0.3,i,-6.9*,73%*,i,i,i
CCOc1cc(S(=O)(=O)N(CC)CC)ccc1Cl,i,i,i,-0.59,i,i,x,x,x,x
COc1ccc(Cl)cc1S(=O)(=O)NCc1cccnc1,i,i,i,0.32,i,-5.7*,i,i,i,i
CC1=NN(C(C#N)c2ccccc2C)C(c2ccccc2)C1 (centres undefined),i,i,i,x,i,i,x,x,x,x
O=C(Nc1ccccc1-c1nnn(CC(=O)N2CCc3ccccc3C2)n1)C1CCC1,i,i,i,x,i,i,x,x,x,x
Cc1cccc(NC(=O)c2cc(NC(=O)c3ccco3)ccc2Cl)n1,i,x,x,-0.61,i,-4.7*,85%*,i,i,i
O=C(NCCCN1CCOCC1)C1CCN(S(=O)(=O)c2ccccc2)CC1,i,i,i,x,i,i,x,x,x,x
CCNc1nc(OCCNC(C)=O)nc(N(C)C)n1,i,i,i,0.82,i,-4.8*,i,i,i,i
O=C1Nc2ccc(Br)cc2/C1=C/C1CC=CCC1 (centres undefined),i,i,i,0.82,i,i,x,x,x,x
O=C(OCCN1C(=O)c2ccccc2C1=O)c1cccs1,i,i,i,x,i,-5*,i,i,i,i
CCCOCC1CC(CCc2nc(=S)[nH][nH]2)C(=O)O1 (centres undefined),i,i,i,-0.63,i,-5.3*,i,i,i,i
CCOC(=O)c1nc(C)sc1-c1ccnn1S(=O)(=O)c1ccc(C)cc1,i,i,i,-0.16,i,i,x,x,x,x
Nc1cccnc1Sc1cc(Cl)c(Cl)cc1Cl,i,i,i,-1,i,-6.5*,i,i,i,i
CC1C(=O)NN=C1C(=O)N/N=C/c1cccs1 (centres undefined),i,i,i,1.2,i,-11*,i,i,i,i
CCCOP(=O)(c1ccc(N(C)C)cc1)C(Nc1ccccc1)c1ccc(N(C)C)cc1 (centres undefined),i,i,i,0.28,i,i,x,x,x,x
CCC(CO)n1c(=S)[nH]c2cc(OC)c(OC)cc2c1=O (centres undefined),i,i,i,1,i,-4.6*,i,i,i,i
CCn1cc(CCCC(=O)NCc2cccc(OC)c2)c2ccccc21,i,i,i,x,i,i,x,x,x,x
COc1cc(NC(=O)C2CSC3(C)CCC(=O)N23)c(OC)cc1Cl (centres undefined),i,i,i,x,i,-7.8*,83%*,i,i,i
COc1ccc(-c2nnn(CC(=O)c3ccccc3)n2)cc1OC,i,i,i,-0.11,i,-4.7*,i,i,i,i
CN(C)c1ccc(C2/C(=C(/O)c3ccc(Br)cc3)C(=O)C(=O)N2C)cc1 (centres undefined),i,i,i,x,i,i,x,x,x,x
CCOC(=O)c1sc(NC(=O)CSc2nc(C)cc(C)c2C#N)c(C#N)c1C,i,i,i,-1.7,i,-7.3*,i,i,i,i
SMILES,MrgX1 agonist,RGS4 inh,RGS4 act,Cl transport mod,MrgX1 allo act,MrgX1 antag,MrgX1 ant reconf,HEK293 Ca flux,HEK293 Ca counter,HEK293 Ca cntr2
Cn1c(=O)[nH]c(=O)c2c1nc(N1CCN(CCO)CC1)n2Cc1ccccc1,i,i,i,x,i,i,x,x,x,x
CCOC(=O)N1CCC(NC(=O)CS(=O)(=O)Cc2nc(-c3ccccc3C)oc2C)CC1,i,i,i,0.62,i,-5.3*,i,i,i,i
COc1ccccc1CNC(=O)/C(C#N)=C/c1ccc(OC)c(OC)c1OC,i,i,i,x,i,i,x,x,x,x
CCn1c2ccccc2c2cc(NC(=O)COC(=O)c3ccc(O)cc3)ccc21,i,i,i,x,i,-7.7*,i,i,i,i
CCOC(=O)Cc1csc(NS(=O)(=O)c2cccc([N+](=O)[O-])c2)n1,i,i,i,x,i,i,x,x,x,x
CC(=C/C(=O)O)/C=C/c1ccc([N+](=O)[O-])cc1,i,x,x,0.86,i,i,x,x,x,x
O=c1[nH]c(Cc2ccc(F)cc2)nc2scc(-c3ccc(F)cc3)c12,i,i,i,1,i,i,x,x,x,x
CN(CC(=O)Nc1ccc(F)c(F)c1F)C(=O)c1ccc2c(c1)S(=O)(=O)N=C1CCCCCN12,i,i,i,x,i,i,x,x,x,x
Cc1ccnc2nc(C(=O)OCC(=O)Nc3ccccc3C(C)(C)C)nn12,i,i,i,-0.038,i,i,x,x,x,x
C=CCn1c(SCc2nc3cc(C(=O)OC)ccc3c(=O)[nH]2)nc2sc(CC)cc2c1=O,i,i,i,-0.6,i,-4.8*,i,i,i,i
Cc1cccc(C(=O)Nc2nsc(N)n2)c1,i,i,i,x,i,i,x,x,x,x

# Compound activity deposited in PubChem BioAssay by several laboratories.
